ChEMBL document CHEMBL3861953 (J Med Chem, 2016)
≈ marks a conversion by molar mass, not a printed value. Calls of active or inactive are those of the source. The rule behind the calls is not given here.

What was measured:
[1] = system: Mycobacterium tuberculosis; assay: Inhibition of recombinant Mycobacterium tuberculosis InhA expressed in Escherichia coli Rosetta (DE3) pLysS at 30 uM using 2-trans-decenoyl-N-acetylcyste-amine as substrate measured for 120 sec in presence of NADH by spectrophotometric method
Procedure, shortened: (§1)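 His-tagged InhA purified by Ni-chelate then gel filtration. Assay at 25 °C in 30 mM PIPES, 150 mM NaCl, 1 mM EDTA, pH 6.8 with 200 µM trans-2-decenoyl-N-acetylcysteamine, 100 µM NADH, 1 µg enzyme. Initial rate of A340 decrease over 120 s. DMSO 0.1%; triplicates; triclosan positive control.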

[2] = Inhibition of recombinant Mycobacterium tuberculosis InhA expressed in Escherichia coli Rosetta (DE3) pLysS using 2-trans-decenoyl-N-acetylcyste-amine as substrate in presence of NADH by spectrophotometric method; procedure, shortened: as §1
Mycobacterium marinum [3] = assay: Antimycobacterial activity against LuxABCDE expressing Mycobacterium marinum measured after 48 hrs by luminescence based serial dilution assay; type: functional
Procedure, shortened: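 LuxABCDE-expressing M. marinum was grown shaking at 32°C in 7H9 with OADC to OD600 0.8-1. 10^5 bacteria per well were exposed to compounds (submicromolar to submillimolar) in 7H9 with 0.5% v/v DMSO at 32°C. Luminescence was followed for 48 h, with amikacin 10 µM as control. MIC was the lowest concentration giving significant signal reduction versus DMSO control at 48 h.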

Mycobacterium marinum [4] = assay: Antivirulence activity against Mycobacterium marinum assessed as Dictyostelium discoideum phagocytic plaque formation at 10 uM preincubated for 2 to 3 hrs followed by Dictyostelium discoideum addition measured after 5 to 9 days in presence of Klebsiella pneumoniae relative to control; type: functional
Procedure, shortened: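 Mixed lawn of mid-log Mm pellet resuspended in equal volume of overnight non-virulent Kp culture diluted 10-5; 50 µl spread on SM agar containing compound (10 µM), dried 2-3 h, then 103 Dictyostelium cells added. Incubated 5-9 days at 25 °C; phagocytic plaque diameter scored 0-4 versus DMSO control.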

[5] = Toxicity against Dictyostelium discoideum at 10 uM
Klebsiella pneumoniae = assay: Toxicity against Klebsiella pneumoniae at 10 uM
Enterococcus faecalis = assay: Antimicrobial activity against Enterococcus faecalis ATCC 29212 assessed as inhibition of bacterial growth measured after 24 hrs using p-iodonitrotetrazolium violet by broth dilution method; type: functional; settings: ATCC 29212, 24 h
Procedure, shortened: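 E. faecalis ATCC 29212 in Mueller-Hinton broth. Compounds were taken up at 2 mg/ml in DMSO (stock) and doubling dilutions were made in MHB. Inoculum was 1-5 × 10^5 final, incubated 37°C for 24 h, with sterility, growth and DMSO solvent controls. Growth was read by reduction of INT (2 mg/ml solution, several hours) to formazan. MIC was the lowest concentration with no red-purple colour or visible turbidity.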

[6] = Mycobacterium marinum, 48 h, read-out: MIC

| SMILES | inhibition [1] | IC50 [2] [µM] | MIC (Mycobacterium marinum [3]; [6]) [µM] | Activity (Mycobacterium marinum [4]) | Activity [5] | Activity (Klebsiella pneumoniae) | MIC (Enterococcus faecalis) [µM] | MIC (Mycobacterium marinum [3]) [µM] |
| --- | --- | --- | --- | --- | --- | --- | --- | --- |
| CCCc1ccc(/C=C2\SC(=S)N([C@@H](Cc3c[nH]c4ccccc34)C(=O)O)C2=O)cc1 | Active | 13 | 22.2 (≈ 10 µg/mL) | Active | Non-Toxic | Non-Toxic |  |  |
| O=C(O)[C@H](Cc1c[nH]c2ccccc12)N1C(=O)/C(=C/c2ccc(Cl)cc2Cl)SC1=S | Active | 9.5 | 21 (≈ 10 µg/mL) | Active | Non-Toxic | Non-Toxic |  |  |
| O=C(O)[C@@H](Cc1c[nH]c2ccccc12)N1C(=O)/C(=C/c2ccc(N(CCCl)CCCl)cc2)SC1=S | Active | 15.2 | 18.3 (≈ 10 µg/mL) | Active | Non-Toxic | Non-Toxic |  |  |
| CC(C)C[C@@H](C(=O)O)N1C(=O)/C(=C/c2ccc(N(C)C)c3ccccc23)SC1=S | Active |  |  |  |  |  |  |  |
| CCCc1ccc(/C=C2\SC(=S)N([C@H](Cc3c[nH]c4ccccc34)C(=O)O)C2=O)cc1 | Active | 13 | 55.5 (≈ 25 µg/mL) | Active | Non-Toxic | Non-Toxic |  |  |
| Oc1cc(Cl)ccc1Oc1ccc(Cl)cc1Cl [TRICLOSAN] |  | 6.1 | 8.63 (≈ 2.5 µg/mL) |  |  |  |  |  |
| O=C(O)[C@H](Cc1c[nH]c2ccccc12)N1C(=O)/C(=C/c2ccc(Cl)cc2)SC1=S | Active | 19.7 | 21.1 (≈ 9.32 µg/mL) | Active | Non-Toxic | Non-Toxic |  |  |
| CN(C)c1ccc(/C=C2\SC(=S)N([C@@H](Cc3c[nH]c4ccccc34)C(=O)O)C2=O)cc1 (stereo in doubt; 24) [listing 1 of 2 here] | Active |  |  | Active |  |  |  |  |
| CC(C)C[C@H](C(=O)O)N1C(=O)/C(=C/c2ccc(N(C)C)c3ccccc23)SC1=S | Active |  |  |  |  |  |  |  |
| CCN(CC)c1ccc(/C=C2\SC(=S)N([C@@H](CC(C)C)C(=O)O)C2=O)cc1 | Active | 22.4 | 2.46 (≈ 1 µg/mL) | Active | Non-Toxic | Non-Toxic |  |  |
| O=C(O)[C@H](Cc1c[nH]c2ccccc12)N1C(=O)/C(=C/c2ccc(N(CCCl)CCCl)cc2)SC1=S | Active | 12.2 | 1.82 (≈ 0.998 µg/mL) | Active | Non-Toxic | Non-Toxic |  |  |
| CCCCC(C(=O)O)N1C(=O)/C(=C/c2ccc(N(C)C)c3ccccc23)SC1=S (racemic) | Active | 24.4 | 2.33 (≈ 0.999 µg/mL) |  |  |  |  |  |
| NCC[C@H](O)C(=O)N[C@@H]1C[C@H](N)[C@@H](O[C@H]2O[C@H](CN)[C@@H](O)[C@H](O)[C@H]2O)[C@H](O)[C@H]1O[C@H]1O[C@H](CO)[C@@H](O)[C@H](N)[C@H]1O [AMIKACIN] |  |  | 1.7 (≈ 0.996 µg/mL) |  |  |  |  |  |
| O=C(O)[C@H](Cc1c[nH]c2ccccc12)N1C(=O)/C(=C/c2c3ccccc3c(Cl)c3ccccc23)SC1=S | Active | 2.9 | 184 (≈ 100 µg/mL) | Active | Non-Toxic | Non-Toxic | 0.57 (≈ 0.31 µg/mL) |  |
| CN(C)c1ccc(/C=C2\SC(=S)N([C@@H](Cc3c[nH]c4ccccc34)C(=O)O)C2=O)cc1 (stereo in doubt; 12) [listing 1 of 2 here] | Active |  |  |  |  |  |  |  |
| CC(C)CC(N1C(=O)/C(=C/c2ccc(N(C)C)c3ccccc23)SC1=S)P(=O)(O)O (configuration not stated) | Active | 19.1 | 21.6 (≈ 10 µg/mL) | Active | Non-Toxic | Non-Toxic |  |  |
| Cc1ccc(/C=C2\SC(=S)N([C@@H](Cc3c[nH]c4ccccc34)C(=O)O)C2=O)c2ccccc12 | Active | 8.7 | 0.21 (≈ 0.0992 µg/mL) | Active | Non-Toxic | Non-Toxic | 2.6 (≈ 1.23 µg/mL) |  |
| CN(C)c1ccc(/C=C2\SC(=S)N([C@@H](Cc3c[nH]c4ccccc34)C(=O)O)C2=O)cc1 (stereo in doubt; 24) [listing 2 of 2 here] |  | 14.7 |  |  | Non-Toxic | Non-Toxic |  | 2.08 (≈ 0.939 µg/mL) |
| Cc1ccc(/C=C2\SC(=S)N([C@H](Cc3c[nH]c4ccccc34)C(=O)O)C2=O)c2ccccc12 | Active | 11 | 2.11 (≈ 0.997 µg/mL) | Active | Non-Toxic | Non-Toxic | 5.2 (≈ 2.46 µg/mL) |  |
| CN(C)c1ccc(/C=C2\SC(=S)N([C@@H](Cc3c[nH]c4ccccc34)C(=O)O)C2=O)cc1 (stereo in doubt; 12) [listing 2 of 2 here] |  | 28.6 |  |  |  |  |  | 22.17 (≈ 10 µg/mL) |
| CN(C)c1ccc(/C=C2\SC(=S)N([C@@H](Cc3c[nH]c4ccccc34)C(=O)O)C2=O)c2ccccc12 | Active | 19.1 | 1.99 (≈ 0.998 µg/mL) | Active | Non-Toxic | Non-Toxic |  |  |
